Screening results (PubChem BioAssay)
Most compounds without a hit are left out; they make up all but 5.4% or so of the library.
aSyn 5UTR inh = 5' untranslated region of α-synuclein, MLPCN primary screen; AID 1813; 0.82% of 300,000 active; inhibition, % (tested at 7.5 µM); alpha-synuclein 5'UTR reporter, inhibitor activity; in the data active = inhibition above about 60%;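 note: H4 neuroglioblastoma cells stably carrying SNCA 5'UTR luciferase fusion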
CSC inhib = blocks cancer stem cells; 1.1% of 300,000 active; inhibition, % at 7.5 µM; cancer stem cell-like cells viability, luminescence; in the data active = inhibition above about 75%; tested in HMLE shEcad cells
SKKanGAS inh = blocks kanamycin growth of S. pyogenes SKKanGAS strain | 1.3% of 300,000 active | BacTiter-Glo, 6 h | inhibition, % at 7.5 µM;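 active = mean replicate score, as percent of positive control median, at least 50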;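 note: strain carries kanamycin resistance gene driven by streptokinase promoter and grows in 40 µg/ml kanamycin; loss of luminescence reflects streptokinase promoter inhibition or plain growth inhibition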
Mdm2-MdmX inh = human Mdm2/MdmX binding inhibition; SaOS-2 split-luciferase Mdm2/MdmX complementation, luminescence; inhibition, % at 8 µM; 3% of 330,000 active; O15151+Q00987; AID 485346;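 active = inhibition of at least 50% at 8 µM in the primary screen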
Target sequence (O15151 whole entry, looked up): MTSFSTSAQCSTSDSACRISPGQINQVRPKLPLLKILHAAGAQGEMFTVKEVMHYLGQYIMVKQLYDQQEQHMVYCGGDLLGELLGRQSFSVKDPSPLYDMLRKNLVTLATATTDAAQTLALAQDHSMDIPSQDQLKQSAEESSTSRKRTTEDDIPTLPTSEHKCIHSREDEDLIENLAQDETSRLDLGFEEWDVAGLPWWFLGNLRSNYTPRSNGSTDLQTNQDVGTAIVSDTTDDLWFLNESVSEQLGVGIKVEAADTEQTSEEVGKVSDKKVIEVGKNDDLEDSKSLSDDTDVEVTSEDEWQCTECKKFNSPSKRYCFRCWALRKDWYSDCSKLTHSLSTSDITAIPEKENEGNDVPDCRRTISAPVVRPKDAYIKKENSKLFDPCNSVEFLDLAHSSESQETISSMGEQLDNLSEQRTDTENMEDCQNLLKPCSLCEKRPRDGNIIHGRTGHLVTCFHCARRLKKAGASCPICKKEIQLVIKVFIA
Target sequence (Q00987 whole entry, looked up): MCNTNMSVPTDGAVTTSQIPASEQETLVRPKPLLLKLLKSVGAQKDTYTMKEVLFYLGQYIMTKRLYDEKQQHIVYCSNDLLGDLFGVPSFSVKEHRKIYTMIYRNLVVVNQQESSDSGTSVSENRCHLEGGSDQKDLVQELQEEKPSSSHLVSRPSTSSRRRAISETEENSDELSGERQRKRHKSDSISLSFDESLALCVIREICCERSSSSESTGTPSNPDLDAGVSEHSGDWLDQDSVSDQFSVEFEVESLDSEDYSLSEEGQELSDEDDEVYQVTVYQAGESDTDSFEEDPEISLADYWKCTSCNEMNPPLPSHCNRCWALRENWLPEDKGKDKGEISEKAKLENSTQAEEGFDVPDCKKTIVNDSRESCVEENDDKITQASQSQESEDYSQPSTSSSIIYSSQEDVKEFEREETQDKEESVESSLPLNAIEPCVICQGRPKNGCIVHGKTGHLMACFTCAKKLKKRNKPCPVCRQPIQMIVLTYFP
T cruzi inh = T. cruzi replication inhibition | T. cruzi beta-gal in NIH3T3, luminescence, 90 h | inhibition, % (no concentration beside the values) | 1.4% of 300,000 active | AID 1885;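 active = mean inhibition across valid replicates above about 55%, limit read from the data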;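 note: signal also drops with host cell toxicity which is not excluded here; higher percent means less beta-gal luminescence so fewer parasites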
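Material: NIH/3T3 host cells with β-galactosidase reporter T. cruzi; Input: 5,000 host fibroblasts per well; Medium: DMEM, 2% fetal bovine serum; Compound: 50 nL DMSO compound solution per well; Schedule: 3 h host attachment, then at least 90 h co-culture; Detection: luminescent β-galactosidase signal after 60 min lysis.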
Mdm2-MdmX conf = confirmation of human Mdm2/MdmX interaction inhibitors | shares compounds with Mdm2-MdmX inh | Mdm2-MdmX binding, luminescent assay | inhibition, % at 8 µM | 55% of 10,000 active; in the data active = inhibition above about 40%
Full FLuc ctr = inhibits full-length luciferase, flagging false Mdm2/MdmX hits | 77% of 6,200 active | inhibition, % at 8 µM | shares compounds with Mdm2-MdmX inh | SaOS-2 full-length luciferase counterscreen, luminescence;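 active = mean inhibition at 8 µM reaching about 37%, which flags the compound as non-specific, limit read from the data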;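 note: p53-null SaOS-2 cells with luciferase driven by a doxycycline-inducible promoter; compound on cells about two nights before reading with doxycycline added after day one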
Each line names hits and unclear results; the compound was inactive in the other large screens (follow-up assays come after a bar, where shown).

COc1cccc2c1C(=O)c1c(O)c3c(c(O)c1C2=O)C[C@@](O)(C(=O)CO)C[C@@H]3O[C@H]1C[C@H](N)[C@@H](O)[C@H](C)O1	aSyn 5UTR inh 109, SKKanGAS inh 108, Mdm2-MdmX inh 94 | Mdm2-MdmX conf 100 | Full FLuc ctr inactive
CC(C)(C)OC(=O)NCc1ccc(NC(=O)c2nc[nH]c2C(=O)NCCCCNC(=O)c2[nH]cnc2C(=O)Nc2ccc(CNC(=O)OC(C)(C)C)cc2)cc1	CSC inhib 120, Mdm2-MdmX inh 96 (no result: aSyn 5UTR inh, SKKanGAS inh, T cruzi inh) | Mdm2-MdmX conf inactive
COc1cccc(C(C(=O)NCc2ccccc2)N(C(=O)c2csnn2)C2CC2)c1 (stereo unspecified)	none
O=C(Cc1ccc(S(=O)(=O)N2CCOCC2)s1)Nc1cc(C(F)(F)F)cc(C(F)(F)F)c1	Mdm2-MdmX inh 56 (no result: aSyn 5UTR inh, SKKanGAS inh, T cruzi inh) | Mdm2-MdmX conf inactive
CCC(=O)Nc1ccc(-c2ccc(NC(=O)CC)c(OC)c2)cc1OC	none (no result: CSC inhib)
CC(=O)[C@]1(O)Cc2c(O)c3c(c(O)c2[C@@H](O[C@H]2C[C@H](N)[C@H](O)[C@H](C)O2)C1)C(=O)c1ccccc1C3=O	aSyn 5UTR inh 110, CSC inhib 86, SKKanGAS inh 104, Mdm2-MdmX inh 100, T cruzi inh 55 | Mdm2-MdmX conf 98 | Full FLuc ctr inactive
CCOc1ccc(/C=N/Nc2ccc(Cl)nn2)c(O)c1	Mdm2-MdmX inh 54.3 | Mdm2-MdmX conf inactive | Full FLuc ctr 57.8
COc1cccc(C2c3[nH]c4ccccc4c3C[C@H]3C(=O)N(C4CCN(Cc5ccccc5)CC4)CC(=O)N23)c1 (stereo partly specified)	T cruzi inh inconclusive
CCOC(=O)c1sc(NC(=O)c2ccccc2)cc1C	none
COc1ccccc1-c1nnc(Nc2nc3c(OC)cccc3s2)o1	aSyn 5UTR inh 81, SKKanGAS inh 91, Mdm2-MdmX inh 59, T cruzi inh 63 | Mdm2-MdmX conf 68 | Full FLuc ctr 72
CC(=O)NC1=C(N(C)C2CCS(=O)(=O)C2)C(=O)c2ccccc2C1=O (stereo unspecified)	none
CCOc1ccc2ccccc2c1C1NC(=O)NC(C)=C1C(=O)OCCOC (stereo unspecified)	none
CCOC(=O)C1=C(NC(=S)NC(=O)c2ccccc2)c2ccccc2CC1C(C)C (stereo unspecified)	Mdm2-MdmX inh 96 | Mdm2-MdmX conf inactive
COc1cccc(CNS(=O)(=O)c2ccc3c(c2)N(C)CCO3)c1	none
CC(NC(=S)Nc1ccc(OC(F)F)c(Cl)c1)C(C)(C)C (stereo unspecified)	Mdm2-MdmX inh 57.8 | Mdm2-MdmX conf inactive
O=C(NCCc1ccc(F)cc1)c1ccc2c(=O)n3c(nc2c1)CCC3	none
COc1ccc(OC)c(NC(=O)c2nc(S(=O)(=O)Cc3ccccc3)ncc2Cl)c1	aSyn 5UTR inh 99, CSC inhib 106, Mdm2-MdmX inh 100 | Mdm2-MdmX conf 93 | Full FLuc ctr 51
COc1cccc(/C=N/Nc2ncnc(Cl)c2N)c1O	aSyn 5UTR inh 88.9, CSC inhib 156.5, Mdm2-MdmX inh 100.3 | Mdm2-MdmX conf 82.7 | Full FLuc ctr inactive
O=C(CCc1nnc(CCc2ccccc2)o1)NC(c1cccnc1)C(F)(F)F (stereo unspecified)	none
Cc1cc(C=O)c(O)cc1O	none
C#CCOCCOCCOCCNc1nc(N2CCN(C(=O)CCCCCCCCCCNC(=O)Cn3cc(CCCCCN)nn3)CC2)nc(N2CCN(C(=O)CCCCCCCCCCNC(=O)[C@H](CO)n3cc(CCCCCN)nn3)CC2)n1	none (no result: aSyn 5UTR inh, SKKanGAS inh, T cruzi inh)
CCc1ccc(-c2cc3c(=O)n(CC(=O)NCCCN4CCC(Cc5ccccc5)CC4)nc(C)n3n2)cc1	Mdm2-MdmX inh 100.4 | Mdm2-MdmX conf 98.8 | Full FLuc ctr 53.0
Cc1cc(-c2n[nH]c(=S)n2Cc2ccco2)n(C)n1	Mdm2-MdmX inh 62.3 | Mdm2-MdmX conf inactive
Cn1c(-c2ccccc2)c(C#Cc2ccc(N)cc2)c2ccccc21	none (no result: aSyn 5UTR inh, SKKanGAS inh, T cruzi inh)
COc1cc(C(=O)Nc2cc3c(cc2N2CCCCC2)n(C)c(=O)n3C)cc(OC)c1OC	Mdm2-MdmX inh 78 | Mdm2-MdmX conf 44 | Full FLuc ctr 72
O=C1/C(=C/c2ccccc2F)SC(=S)N1CC(=O)N1CCCCC1c1cccnc1 (stereo unspecified)	Mdm2-MdmX inh 79 | Mdm2-MdmX conf 41 | Full FLuc ctr inactive
O=C(NCc1cnc2ccccn12)C1CCC(=O)N(Cc2ccccc2F)C1 (stereo unspecified)	none
CSc1nc(N(C)NC(=O)c2ccc(Cl)cc2)c2ccccc2n1	aSyn 5UTR inh 93, Mdm2-MdmX inh 62 | Mdm2-MdmX conf 56 | Full FLuc ctr 88
CCCc1c(NC(=O)Nc2ccc(Cl)cc2Cl)cnn1-c1ccccc1	Mdm2-MdmX inh 86 | Mdm2-MdmX conf 75 | Full FLuc ctr 43
COc1ccc(CN2CCN(c3ncnc4scc(-c5ccc(F)cc5)c34)CC2)cc1	none
CSc1ccc(-c2nc(CSCC(=O)NC3CC3)c(C)o2)cc1	none
CCOc1ccc(-c2noc(CCC(=O)NC3CCCCC3)n2)cc1OC	none
COc1cc(OC)cc(C(=O)O/N=C(\N)c2cccc(C)c2)c1	Mdm2-MdmX inh 73 | Mdm2-MdmX conf 44 | Full FLuc ctr 105
O=[N+]([O-])c1ccc(S(=O)(=O)c2ccccc2)nc1	CSC inhib 102, Mdm2-MdmX inh 95, T cruzi inh 73 | Mdm2-MdmX conf 97 | Full FLuc ctr 50
CCOC(=O)/C=C(\C)Sc1cc(=O)oc2ccccc12	Mdm2-MdmX inh 55 | Mdm2-MdmX conf inactive
CC1CCCC(NCC(O)COC(c2ccc(F)cc2)c2ccc(F)cc2)C1C (stereo unspecified)	CSC inhib 79.8, Mdm2-MdmX inh 97.8 | Mdm2-MdmX conf 77.5 | Full FLuc ctr 48.8
CC1=C(C(=O)Nc2cccc(C)n2)C(c2ccc3c(c2)OCO3)C2=C(CC(c3ccco3)CC2=O)N1 (stereo unspecified)	none (no result: CSC inhib, Mdm2-MdmX inh)
Cc1ccc(/C=C2\SC(=S)N(CCCC(=O)NC3CCCC3)C2=O)cc1	aSyn 5UTR inh 97.5, Mdm2-MdmX inh 62.9 | Mdm2-MdmX conf inactive
Cc1cc(Br)cc2c(C(=O)NCC3CCCO3)cc(-c3cccs3)nc12 (stereo unspecified)	Mdm2-MdmX inh 56 | Mdm2-MdmX conf inactive
CCc1cc(C)cc(OCCNC(=O)c2cncc(Br)c2)c1	Mdm2-MdmX inh 58.5 | Mdm2-MdmX conf inactive
CNC(=S)N/N=C/c1cn(CCOc2cccc(OC)c2)c2ccccc12	none
CC(=O)OCC1O[C@@H](O[C@@H]2C[C@H]3C(C)(C)[C@H](OC(C)=O)CC[C@]3(C)[C@H]3CC[C@]45C[C@]4(CC[C@H]5[C@@H](C)C[C@@H](O)[C@H](O)C(C)(C)O)[C@@]32C)[C@H](O)[C@@H](O)[C@@H]1O (stereo partly specified)	CSC inhib 102.0, Mdm2-MdmX inh 93.2 | Mdm2-MdmX conf inactive
Cc1cccc(NC(=O)c2ccc(S(=O)(=O)NCc3cccnc3)cc2)c1	none
O=C(COC(=O)Cc1n[nH]c(=O)c2ccccc12)Nc1ccc(Cl)cc1F	none
Cc1cc(C)cc(NC(=O)/C=C/c2ccc([N+](=O)[O-])s2)c1	none (no result: Mdm2-MdmX inh)
COc1ccccc1-c1nnc(Sc2nc([N+](=O)[O-])nn2C)o1	Mdm2-MdmX inh 77.6, T cruzi inh 57.7 | Mdm2-MdmX conf 99.0 | Full FLuc ctr 49.9
COc1cnc(-c2ccccn2)nc1Oc1cccc(Cl)c1	none
Cc1cccn2c(=O)c3cc(C(=O)NCC4CCCO4)c(=N)n(C4CCCC4)c3nc12 (stereo unspecified)	none
OCCC1CN(C2CCN(c3ccccc3)CC2)CCN1Cc1ccc(F)c(F)c1 (stereo unspecified)	none
